# Key:
# PK studies in the rat = format: in vivo; settings: Sprague Dawley, plasma, intravenous, 1 mg·kg^−1
# Outline: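 Male Sprague Dawley rats were given test compound at 1 mg·kg−1 IV or 3 mg·kg−1 orally; dose was set by syringe weight difference. Serial tail-vein blood was taken from 2 to 1440 min and centrifuged at 4°C. Plasma was stored at −20°C and then quantified by LC–MS/MS against calibration curves in control rat plasma. Parameters were derived by non-compartmental analysis.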
# [1] = Plasma protein binding by equilibrium dialysis, rat plasma; format: in vitro ADME; settings: 10 μM, 18 h at 37°C, mean, n of at least 3
# Outline: (§1)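 Test compound at 10 μM final was added to plasma and dialysed against buffer across a 5 kD membrane in a rotating unit for 18 h at 37°C. Buffer and plasma-side aliquots were quenched in methanol and measured by LC–MS/MS. Free fraction is the mean of at least three studies.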
# DPP1 = DPP1 (Homo sapiens, UniProt P53634); test: DPP1 activity cell assay; format: cell-based; settings: read-out: DPP1 IC50, corrected for PPB; in vitro potency corrected for rat PPB
# neutrophil elastase (NE) = test: Onset studies: NE activity in rat blood and bone marrow lysates; format: in vivo; settings: onset 1 (14 day study), bone marrow
# Outline: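 Rats were dosed orally twice daily with test compound, 3.6 mg·kg−1 and then 10.7 mg·kg−1 8 h later, against citrate buffer pH 3.0 vehicle. Onset 1 ran 5, 8, 10, 12 or 14 days. Femurs were taken under isoflurane 2 h after the last dose. Marrow leukocytes were lysed on ice at 10^8 cells mL−1. Lysates received Methoxysuccinyl-Ala-Ala-Pro-Val-AMC and were read by fluorescence (ex 350–380, em 450–460 nm) for up to 60 min. Initial rate came from the linear range.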
# proteinase 3 (PR3) = test: Onset studies: PR3 activity in rat blood and bone marrow lysates; format: in vivo; settings: onset 1 (14 day study), bone marrow
# Outline: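 Male Sprague Dawley rats received test compound orally twice daily, 3.6 and 10.7 mg·kg−1 8 h apart, for up to 14 days. Vehicle was citrate buffer pH 3.0. Blood and femoral marrow lysates (10^8 cells mL−1, Triton X-100) were incubated 15 min, then given the 5-FAM/QXL520 quenched peptide substrate. Fluorescence (ex 320–490, em 405–520 nm) was followed up to 60 min. Initial rate came from the linear portion.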
# cathepsin G (CatG) = test: Onset studies: CatG activity in rat blood and bone marrow lysates; format: in vivo; settings: two onset studies, small assay window
# Outline: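 Male Sprague Dawley rats (200–400 g) were dosed orally twice daily, 3.6 mg·kg−1 in the morning and 10.7 mg·kg−1 8 h later, for 5–14 days (onset 1) or 1–8 days (onset 2). Vehicle was 0.1 M citrate buffer, pH 3.0. Blood and femoral marrow cells were lysed at 10^8 cells mL−1 in Triton X-100 buffer. Lysates were incubated 15 min, then given N-succinyl-Ala-Ala-Pro-Phe-pNA and read by absorbance at 405 nm for 90–120 min. Initial rate was taken from the linear range.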
# NSP activity = test: Pharmacokinetic/pharmacodynamic modelling of NSP activity in rat; format: in vivo
# Outline: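 Rat NSP activity time courses were fitted with an indirect response model: production rate kin scaled by uninhibited DPP1 fraction 1 − C/(IC50 + C), loss rate kout, baseline taken as 100%. IC50 was the in vitro cell potency corrected for plasma protein binding. Exposure was simulated with a one-compartment PK model. kout was fitted to blood data from the onset study and bone marrow data from the recovery study.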
# [2] = Prediction of human PK for AZ2; settings: predicted
# [3] = Plasma protein binding by equilibrium dialysis, human plasma; format: in vitro ADME; settings: 10 μM, 18 h at 37°C, mean, n of at least 3
# Outline: as §1
Structure (SMILES),clearance (PK studies in the rat),PPB (%free) [1],IC50 (DPP1),days of treatment to reach maximum reduction in NE activity (neutrophil elastase (NE)),days of treatment to reach maximum reduction in PR3 activity (proteinase 3 (PR3)),effect on CatG activity (cathepsin G (CatG)),maximum reduction in protease activity in blood (NSP activity; onset studies),CL [2],PPB (%free) [3],maximum reduction in protease activity in bone marrow (NSP activity; recovery study)
"N#Cc1ccc(-c2ccc(C[C@@H](C#N)NC(=O)[C@@H]3CCCCN3)cc2)cc1 [AZ1, (S)‐N‐((S)‐1‐cyano‐2‐(4′‐cyanobiphenyl‐4‐yl)ethyl)piperidine‐2‐carboxamide]",6.67 mL/min,4.1 %free,140 nM,8 days,8 days,lack of effect,about 75%,,,
"N#Cc1ccc(-c2ccc(C[C@@H](C#N)NC(=O)C3(N)CCOCC3)cc2)cc1 [AZ2, (S)‐4‐amino‐N‐(1‐cyano‐2‐(4′‐cyanobiphenyl‐4‐yl)ethyl)tetrahydro‐2H‐pyran‐4‐carboxamide]",1.67 mL/min,11 %free,,,,,,3.4 L/h,9.1 %free,90%
